KLK7 zymogen act = proKLK7 zymogen activators, primary screen, biochemical, fluorescence intensity; 370,000 compounds, 0.9% hits; activation, % at 7 µM; Kallikrein-7 (Homo sapiens), P49862; AID 652039, 2013; purified proKLK7, EDANS-DABCYL substrate fluorescence; 100% is mature enzyme control, 0% vehicle;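 active = activation above the mean of all tested compounds plus 3 SD, computed per campaign excluding outliers beyond control limits, cut at about 13% in these data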
Target sequence (P49862 whole entry, looked up): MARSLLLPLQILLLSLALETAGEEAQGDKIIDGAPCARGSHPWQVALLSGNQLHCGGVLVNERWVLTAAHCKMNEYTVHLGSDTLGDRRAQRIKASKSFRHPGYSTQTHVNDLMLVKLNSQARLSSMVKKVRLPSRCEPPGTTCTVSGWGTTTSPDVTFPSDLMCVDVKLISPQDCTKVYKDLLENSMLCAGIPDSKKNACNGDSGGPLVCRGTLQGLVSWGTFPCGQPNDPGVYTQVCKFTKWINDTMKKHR
NR2E3 ag-1 = NR2E3 agonists in two-hybrid cells, primary screen, cell-based, luminescence, CHO-S, Gal4-NCOR/VP16-NR2E3; 360,000 compounds, 0.35% hits; Photoreceptor-specific nuclear receptor (Homo sapiens), Q9Y5X4; luciferase; inhibition of corepressor binding, % at 3.98 µM; AID 602229, 2012;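 active = inhibition above the mean of all tested compounds plus 3 SD, cut at about 70% in these data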;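 note: 0% = DMSO with NR2E3 transfected cells and 100% = cells lacking NR2E3 construct; higher means lower luciferase signal from less NR2E3 corepressor binding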
ADAM10 inh = human ADAM10 inhibitors, primary screen, biochemical, QFRET, HTS | recombinant ADAM10, EDANS/DABCYL FRET peptide cleavage, 3 h | inhibition, % at 7 µM | 370,000 compounds, 0.62% hits;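 active = inhibition above a per-campaign cutoff equal to the mean of compounds falling between control-based bounds plus 3 SD, cut at about 20% in these data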;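 note: 0% = DMSO wells while the 100% control is not disclosed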
NR2E3 ag-2 = inhibitors of NR2E3-RetCOR corepressor binding, primary screen, NR2E3 agonist project, biochemical, TR-FRET, GST-NR2E3, biotin-RetCOR; AID 2300, 2010; 1536-well; 320,000 compounds, 0.12% hits; Photoreceptor-specific nuclear receptor (Homo sapiens), Q9Y5X4; inhibition of corepressor binding, % at 4.78 µM;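 active = percent inhibition above the cutoff of mean plus 3 SD of all tested compounds, set per screening campaign, cut at about 20% in these data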;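 note: 0% = DMSO wells and 100% = biotin wells as full block of FRET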
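Format: 1536-well format; test system: GST-NR2E3 and biotin-RetCOR proteins; read-out basis: percent inhibition of TR-FRET ratio; timing: 5 h incubation at 4 °C; detection: time-resolved FRET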
GASC-1 inh = inhibitors of GASC-1 histone demethylase, primary screen, biochemical, fluorescence, DELFIA europium; Lysine-specific demethylase 4C (Homo sapiens), Q9H3R0; GST-JMJD2C(1-420) H3K9me3 demethylation; inhibition, % at 2.35 µM; 330,000 compounds, 0.069% hits; AID 2099, 2009;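 active = more than half of a compound's replicate wells show inhibition beyond 50%, single wells judged on their own value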;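 note: signal counts dimethyl H3K9 product captured on neutravidin plate; 0% = median of DMSO wells and 100% = 0.3 times that DMSO median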
Target sequence (Q9H3R0 1-420 limits assumed): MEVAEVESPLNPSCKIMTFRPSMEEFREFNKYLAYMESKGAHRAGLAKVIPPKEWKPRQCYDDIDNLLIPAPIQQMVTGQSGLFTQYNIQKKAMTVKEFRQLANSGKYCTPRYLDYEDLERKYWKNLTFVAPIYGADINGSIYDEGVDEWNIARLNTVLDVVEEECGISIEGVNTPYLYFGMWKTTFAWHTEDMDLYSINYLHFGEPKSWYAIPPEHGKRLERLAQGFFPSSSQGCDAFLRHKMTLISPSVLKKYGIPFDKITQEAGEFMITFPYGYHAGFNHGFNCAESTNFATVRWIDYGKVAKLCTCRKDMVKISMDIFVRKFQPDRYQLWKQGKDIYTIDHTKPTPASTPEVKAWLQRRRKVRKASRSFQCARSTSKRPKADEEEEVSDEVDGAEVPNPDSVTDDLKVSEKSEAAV
ADAM17 inh = ADAM17 inhibitors, primary screen, biochemical, QFRET. AID 720648, 2013. Disintegrin and metalloproteinase domain-containing protein 17 (Homo sapiens), P78536. recombinant ADAM17, EDANS/DABCYL FRET peptide cleavage. inhibition, % at 6.95 µM. 370,000 compounds, 0.83% hits;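 active = inhibition above the mean of compounds lying between control limits plus 3 SD, set per campaign, cut at about 8.5% in these data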;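 note: 0% = DMSO-only wells as the low control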
ADAM10 confirm = human ADAM10 inhibitors, confirmation, biochemical, QFRET, triplicate; inhibition, % at 6.95 µM; AID 743208, 2013; shares compounds with ADAM10 inh; ADAM10 QFRET peptide cleavage, EDANS fluorescence; 2,100 compounds, 1% hits;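 active = inhibition above about 20% chosen separately for each screening run, limit read from the data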;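 note: 0% = DMSO wells and 100% = marimastat wells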
ADAM17 counter = ADAM17 inhibitors, counter-screen for ADAM10 exosite inhibitor project, biochemical, QFRET, high throughput; AID 743214, 2013; inhibition, % at 6.95 µM; ADAM17 QFRET peptide cleavage, EDANS fluorescence; 2,100 compounds, 0.5% hits; shares compounds with ADAM10 inh;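 active = mean triplicate inhibition above the solvent-only control wells' mean plus 3 SD, cut at about 12% in these data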;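 note: 0% = DMSO wells and 100% = marimastat wells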
Numbers without * were called inactive; x = no result given. Shown are actives, neighbours in structure and some others; about 2.5% of the full set was active somewhere.

SMILES | KLK7 zymogen act | NR2E3 ag-1 | ADAM10 inh | NR2E3 ag-2 | GASC-1 inh | ADAM17 inh | ADAM10 confirm | ADAM17 counter
Cc1ccc2c(c1)c1c(n2CC(O)Cn2c(C)nc3ccccc32)C(=O)CCC1 (stereo not drawn) | -8 | -8 | -166 | 5 | -17 | -41 | x | x
C[C@@H]1C[C@@H]2OC(=O)[C@]3(C)[C@H]2[C@@H](OC3(C)O)[C@]2(C)C(=O)C=C[C@H]12 (stereo partly drawn) | 0 | 17 | 4 | 0 | 6 | 1 | x | x
C[C@H](CO)N1C[C@H](C)[C@@H](CN(C)C(=O)Nc2ccccc2)Oc2ccc(NS(=O)(=O)c3ccccc3)cc2C1=O | 0 | -20 | -12 | x | 4 | 4 | x | x
S=c1[nH]nc(COc2ccc(Cl)cc2)n1Cc1ccccc1 | 0 | -42 | -1 | 9 | -14 | 1 | x | x
O=[N+]([O-])c1cc([N+](=O)[O-])c2c(=Nc3ccccc3)n(-c3ccccc3)n(O)c2c1 | 0 | -16 | 25* | 2 | 2 | 4 | 0 | 1
O=C(Nc1ccccc1C(F)(F)F)c1ccc(F)c(S(=O)(=O)N2CCOCC2)c1 | 1 | 24 | 22* | 6 | -6 | 4 | 3 | 0
c1ccc(Oc2ccc(-c3ccnc4nc(N5CCOCC5)nn34)cc2)cc1 | -89 | 20 | -452 | 2 | -17 | -167 | x | x
CN(C)c1ccc(NS(=O)(=O)c2ccc(-c3csnn3)cc2)cc1 | 1 | -7 | 25* | 3 | -11 | 1 | -2 | 0
COc1ccc(NS(=O)(=O)c2cc(NC(=O)Cn3cnc4c3c(=O)n(C)c(=O)n4C)ccc2C)cc1 | 0 | -7 | -5 | 1 | -1 | -5 | x | x
Nc1[nH]c(C(=O)c2ccccc2)c(-c2ccc3c(c2)OCO3)c1C(=O)NCCc1c[nH]c2ccccc12 | 1 | x | 27* | x | x | 8 | 6 | 3
CCC1Sc2ccc(S(=O)(=O)CCC(=O)Nc3c(Cl)cc(OC)cc3OC)cc2NC1=O (stereo not drawn) | 0 | 11 | 20* | 1 | -1 | 6 | 0 | 0
COc1ccc2c(c1)N=CN1CCc3c([nH]c4ccccc34)C3=NCC[C@@]321 | x | x | -13 | x | x | -5 | x | x
COc1cccc(-c2cnc(C(O)c3ccc(F)cc3C)[nH]2)c1 (stereo not drawn) | 0 | -8 | 9 | x | x | 0 | x | x
C#CCNC(=O)C[C@@H]1C(=O)N(CCc2ccc(Cl)cc2)/C2=C/CCCCC[C@@]21C(=O)OCC | 1 | x | 6 | x | x | 1 | x | x
CCCN(CCC)C(=S)NC(=O)c1ccc(-c2ccccc2)cc1 | 0 | 29 | 24* | -2 | 6 | 5 | 3 | 1
COC(=O)C1(C(F)(F)F)C2C=CC(C2)N1S(=O)(=O)c1ccc(C)cc1 (stereo not drawn) | 0 | 4 | -2 | 0 | -6 | -3 | x | x
CN(C(=O)c1ccc(NC(=O)Cc2ccc(NC(=O)C3CCCN(S(=O)(=O)c4cccc([N+](=O)[O-])c4)C3)cc2)cc1)C1CCCC1 (stereo not drawn) | 0 | 8 | 23* | x | x | 8 | 4 | 1
Cc1cccc(CCNC(=O)Cn2nc(-c3ccccc3)ccc2=O)c1 | 0 | x | -11 | x | x | 3 | x | x
COc1ccc(NC(=O)C2(C)CCN2C(=O)CC2CCCC2)cc1OC (stereo not drawn) | -1 | -30 | -3 | x | x | -5 | x | x
COc1ccc(/C=N/NC(=O)Cc2csc(Nc3cccc(C(F)(F)F)c3)n2)c(OC)c1 | 0 | -5 | 25* | -3 | 34 | 6 | 9 | 3
CC(C)NC(=O)c1onc(CSc2cccc3ccccc23)c1C(=O)O | 0 | 32 | 86* | 5 | 1 | -4 | -1 | 1
COc1ccccc1-c1nnc(SC(C(=O)c2c[nH]c3ccccc23)c2ccccc2)n1C (stereo not drawn) | 1 | -12 | 23* | 3 | -2 | 2 | 6 | 1
Cc1cccc(OCc2n[nH]c(=S)n2C2CCCCC2)c1 | 0 | -25 | 21* | 1 | 1 | 6 | 0 | 0
O=C(Nc1cccc(Cl)c1)OCCOC(=O)Nc1cccc(Cl)c1 | 1 | 0 | 21* | x | x | 8 | 4 | 2
Cc1ccc(-n2cc(CNCC3CC(=O)N(C4CC4)C3)c(-c3cccc(C)c3)n2)cc1 (stereo not drawn) | 1 | -24 | 7 | 3 | 12 | 4 | x | x
SMILES | KLK7 zymogen act | NR2E3 ag-1 | ADAM10 inh | NR2E3 ag-2 | GASC-1 inh | ADAM17 inh | ADAM10 confirm | ADAM17 counter
C/C(=C\c1ccccc1)C(=O)NCCc1ccccc1 | 0 | -109 | -1 | 1 | 3 | -1 | x | x
CCOc1ccc(-c2nc(N)ncc2Oc2ccccc2Br)c(O)c1 | -1 | -27 | 21* | -3 | -18 | 4 | 6 | 2
CC(O)(c1ccc(F)c(F)c1)c1nc(-c2cc(F)cc(F)c2)cs1 (stereo not drawn) | 1 | -11 | 20* | x | x | 5 | 4 | 2
Cn1c(N/N=C/c2cccs2)nc2c1c(=O)n(Cc1ccccc1)c(=O)n2C | -1 | -43 | 26* | -3 | 4 | 5 | 9 | 5
COC(=O)[C@]1(CNS(=O)(=O)c2ccc(F)cc2)CC(=O)N(C)[C@@H]1c1ccccc1 | 0 | x | 2 | x | x | 1 | x | x
CCOc1ccc(/C=N/NC(=O)Cc2csc(Nc3cccc(C(F)(F)F)c3)n2)c(OCC)c1 | -2 | -26 | 20* | -2 | -3 | 8 | 12 | 3
Cc1cccnc1NC(=O)COc1ccc2oc3c(c2c1)CCCC3 | 0 | 6 | 82* | 2 | -11 | -3 | 4 | 1
